Test results reported in ChEMBL document CHEMBL4725346, “Syntheses and Evaluation of New Bisacridine Derivatives for Dual Binding of G-Quadruplex and i-Motif in Regulating Oncogene c-myc Expression” (J Med Chem, 2020).
pIC50, pKd: −log10 of the molar value. Calls of active or inactive are those of the source. No cut-off for these calls is given here.

Columns and labels:
[1] = system: SiHa; assay: Induction of apoptosis in human SiHa cells assessed as late apoptotic cells at 2.4 uM after 24 hrs by annexin V/FITC-propidium iodide staining-based flow cytometric method ( Rvb = 0.4%); assay type: functional
[2] = system: SiHa; assay: Induction of cell cycle arrest in human SiHa cells assessed as accumulation of cells at S phase at 0.60 uM after 24 hrs by propidium iodide staining based flow cytometry (reference value: 17.74%); assay type: functional; details: dose 0.6 µM
[3] = target: dsDNA; assay: Binding affinity to 5'-biotin labeled duplex DNA (unknown origin) by surface plasmon resonance method; assay type: nucleic-acid assay
Summary of the method: (§1)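 SPR: 5'-biotin DNA diluted to 1 μM and captured (1000 RU) on a sensor chip, with a blank cell as reference. Running buffers: Py33 in 20 mM MES pH 5.8, 100 mM KCl, 0.05% Tween-20; Pu27 and duplex in 50 mM Tris-HCl pH 7.4, 100 mM KCl. Six ligand concentrations serially diluted from DMSO stock. Association 260 s, dissociation 300 s at 25 °C; NaOH regeneration; blank sensorgrams subtracted.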

[4] = Binding affinity to 5'-biotin labeled c-myc promoter i-motif DNA Py33 (unknown origin) by surface plasmon resonance method; summary of the method: as §1
[5] = system: Raji; assay: Antiproliferative activity against human Raji cells after 48 hrs by MTT assay; assay type: functional, cell-based
[6] = system: SiHa; assay: Induction of apoptosis in human SiHa cells assessed as necrotic cells at 0.6 uM after 24 hrs by annexin V/FITC-propidium iodide staining-based flow cytometric method ( Rvb = 0.1%); assay type: functional
[7] = system: SiHa; assay: Induction of apoptosis in human SiHa cells assessed as decrease in caspase-7 level incubated for 24 hrs by Western blot analysis; assay type: functional, cell-based; details: dose microM 0.6-2.4, time 24.0 hrs
[8] = system: Huh-7; assay: Antiproliferative activity against human Huh-7 cells after 48 hrs by MTT assay; assay type: functional, cell-based; details: Huh-7, 48 h
Summary of the method: (§2)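 Cells seeded at 5.0×10^3 per well, pre-incubated 12 h at 37 °C, 5% CO2, then exposed to compounds for 48 h; DMSO-only control. MTT (2.5 mg/mL) added for 4 h, formazan dissolved in DMSO, absorbance at 570 nm. Each dose tested in triplicate; IC50 from percentage survival relative to negative control.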

[9] = system: SiHa; assay: Effect on stability of c-myc RNA in human SiHa cells at 2.5 uM in presence of actinomycin D by RT-PCR method; assay type: functional, cell-based
Summary of the method: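 SiHa cells seeded at 2×10^5 per well, grown 24 h, then treated with 5 µg/mL actinomycin D plus 2.5 µM compound. Total RNA extracted at the indicated time points for RT-PCR.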

[10] = system: SiHa; assay: Induction of apoptosis in human SiHa cells assessed as necrotic cells at 1.2 uM after 24 hrs by annexin V/FITC-propidium iodide staining-based flow cytometric method ( Rvb = 0.1%); assay type: functional
[11] = system: SiHa; assay: Induction of apoptosis in human SiHa cells assessed as late apoptotic cells at 0.6 uM after 24 hrs by annexin V/FITC-propidium iodide staining-based flow cytometric method ( Rvb = 0.4%); assay type: functional
[12] = system: U2OS; assay: Antiproliferative activity against human U2OS cells after 48 hrs by MTT assay; assay type: functional, cell-based; summary of the method: as §2

For `Cc1ccc2nc3ccc(C)cc3c(NCCCNCCNCCCNc3c4cc(C)ccc4nc4ccc(C)cc34)c2c1`, the Activity [1] was 27.5%, the Activity [2] was 13.58% and the pKd [3] was 4.73. The pKd [4] was 5.62, the Activity [5] was “Active” and the Activity [6] was 0.5%. For the same compound, the Activity [7] was “Dose-dependent effect”, the pIC50 [8] was 6.80 and the Activity [9] was “inactive”. The Activity [10] was 4.6%, the Activity [11] was 3.8% and the pIC50 [12] was 6.51.
